Laboratory results published in ChEMBL document CHEMBL1134294, “A prodrug form of a Plasmodium falciparum glutathione reductase inhibitor conjugated with a 4-anilinoquinoline” (J Med Chem, 2001).
Activity calls are given as the source filed them. The rule behind the calls is not given here.

Legend:
[1] = biological target: Glutathione reductase (Plasmodium falciparum 3D7) (UniProt O15770); experiment: In vitro inhibition of Plasmodium falciparum Glutathione Reductase; Not active; conditions: Plasmodium falciparum FcB1
Procedure, shortened: (§1)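 Recombinant purified GR (about 5 mU/ml) with 100 μM NADPH in 47 mM potassium phosphate, 200 mM KCl, 1 mM EDTA, pH 6.9, at 25 °C. Enzyme, NADPH and inhibitor are premixed and the reaction is started with 100 μM GSSG. NADPH loss is read at 340 nm. IC50 is taken from increasing inhibitor concentrations in 1% final DMSO, run in duplicate.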

Plasmodium falciparum [2] = experiment: Effective dose against chloroquine-resistant Plasmodium falciparum FcB1R; format: functional
Procedure, shortened: (§2)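 Asynchronous cultures in human erythrocytes (0.5% parasitemia, 1% hematocrit) received serially diluted drug, DMSO ≤0.1%. After 24 h at 37 °C, 0.5 μCi [3H]hypoxanthine was added and incubation continued another 24 h. Growth inhibition was taken versus drug-free control, ED50 read from the concentration–response curve, and reported as mean of ≥3 independent experiments.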

[3] = Susceptibility of compound to hydrolysis at 37 degrees C at pH 5.0 acetate medium; format: ADME
Procedure, shortened: (§3)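 Prodrug (100 μM final, from 1 mM stock in 10% aqueous DMSO) is incubated at 37 °C in pH 7.4 phosphate buffer (150 mM NaCl, 4 mM NaH₂PO₄, 25 mM NaHCO₃) or pH 5.0 acetate (150 mM NaCl, 10 mM NaOAc). Half-life of ester disappearance is found by HPLC as the mean of two determinations.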

[4] = Susceptibility of compound to hydrolysis at 37 degrees C at pH 7.4 phosphate buffer; format: ADME; procedure, shortened: as §3
[5] = biological target: T1, Glutathione reductase, mitochondrial (Homo sapiens) (UniProt P00390); experiment: In vitro inhibition of human Glutathione Reductase; Not active; procedure, shortened: as §1
T1 sequence (whole entry): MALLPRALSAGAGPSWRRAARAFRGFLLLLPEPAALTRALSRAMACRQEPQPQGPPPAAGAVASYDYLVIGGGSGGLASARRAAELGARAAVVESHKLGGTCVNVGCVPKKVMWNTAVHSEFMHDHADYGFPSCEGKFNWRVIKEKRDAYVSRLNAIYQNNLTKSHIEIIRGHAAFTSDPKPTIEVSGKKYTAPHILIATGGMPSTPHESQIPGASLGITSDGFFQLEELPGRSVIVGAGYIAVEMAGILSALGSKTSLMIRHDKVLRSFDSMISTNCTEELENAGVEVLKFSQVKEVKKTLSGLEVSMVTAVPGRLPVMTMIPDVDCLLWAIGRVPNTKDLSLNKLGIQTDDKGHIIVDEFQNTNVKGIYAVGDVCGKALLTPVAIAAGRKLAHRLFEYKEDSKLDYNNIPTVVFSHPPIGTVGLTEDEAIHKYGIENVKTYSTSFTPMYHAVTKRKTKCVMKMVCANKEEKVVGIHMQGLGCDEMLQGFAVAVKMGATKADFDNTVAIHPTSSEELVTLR

[6] = Susceptibility of compound to hydrolysis at 37 degrees C for RPMI-10% human serum; format: ADME; conditions: RPMI with 10% human serum
Procedure, shortened: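 Prodrug (100 μM final, from 1 mM stock in 10% aqueous DMSO) is held in RPMI with 10% human serum at 37 °C and sampled from 0 to 77.5 h. Samples are mixed with EtOH plus internal reference, centrifuged, and the supernatant is analysed by HPLC. Half-life of ester disappearance is the mean of two determinations.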

[7] = biological target: T2, Glutathione S-transferase (Plasmodium falciparum) (UniProt Q8ILQ7); experiment: Effect on glutathione S-transferase (GST) activity of chloroquine-resistant Plasmodium falciparum K1 in culture after 24 hrs treatment at 30 nM conc; format: functional
T2 sequence (whole entry): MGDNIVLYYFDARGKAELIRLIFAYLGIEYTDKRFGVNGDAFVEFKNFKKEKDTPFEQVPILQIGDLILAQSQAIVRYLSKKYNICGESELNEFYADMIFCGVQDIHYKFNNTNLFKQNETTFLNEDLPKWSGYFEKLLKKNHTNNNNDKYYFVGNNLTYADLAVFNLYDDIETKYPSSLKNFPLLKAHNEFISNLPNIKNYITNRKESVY
Procedure, shortened: (§4)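 K1 ring-stage cultures (sorbitol-synchronized, 5% hematocrit, 3.7% parasitemia) treated 24 h. Parasites were released with 0.02% saponin (10 min, 37 °C), freeze-thawed three times and the supernatant assayed. GST activity was read spectrophotometrically at 340 nm with 0.5 mM CDNB and 1 mM GSH in 100 mM potassium phosphate, 1 mM EDTA, pH 6.5. Reported as mU/mg protein.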

Plasmodium falciparum [8] = experiment: In vitro efficacy for chloroquine-resistant Plasmodium falciparum W2; format: functional; conditions: read-out: ED50 (the source's name); procedure, shortened: as §2
Plasmodium falciparum [9] = experiment: Effect on nucleic acid of chloroquine-resistant Plasmodium falciparum K1 culture after 24 hrs at 150 nM; format: functional
Procedure, shortened: (§5)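 Synchronized K1 ring cultures were treated 24 h, then saponin-isolated and freeze-thawed. Extract was diluted in 150 mM KH2PO4, pH 8.0, and nucleic acid and protein were estimated from absorbance at 260 and 280 nm. Protein was also measured by dye-binding assay with BSA standard.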

[10] = biological target: T2, Glutathione S-transferase (Plasmodium falciparum); experiment: Effect on glutathione S-transferase (GST) activity of chloroquine-resistant Plasmodium falciparum K1 in culture after 24 hrs treatment at 500 nM conc; format: functional; procedure, shortened: as §4
[11] = biological target: T2, Glutathione S-transferase (Plasmodium falciparum); experiment: Effect on glutathione S-transferase (GST) activity of chloroquine-resistant Plasmodium falciparum K1 in culture after 24 hrs treatment at 150 nM conc; format: functional; procedure, shortened: as §4
Plasmodium falciparum [12] = experiment: Effect on protein of chloroquine-resistant Plasmodium falciparum K1 culture after 24 hrs at 150 nM; format: functional; procedure, shortened: as §5
Plasmodium falciparum [13] = experiment: In vitro efficacy for chloroquine-resistant Plasmodium falciparum K1; format: functional; conditions: read-out: ED50 (the source's name); procedure, shortened: as §2
Mus musculus [14] = experiment: Percentage of parasitaemia on day 11 in mice infected with Plasmodium berghei (ip, 40 mg/kg); format: functional
Procedure, shortened: (§6)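 Female Swiss CD-1 mice (four-week-old, 20–25 g, three per group) are infected ip with about 10⁷ P. berghei ANKA 65 parasitized erythrocytes from a donor. On the day of infection they receive 40 mg/kg orally in 100% DMSO, then daily ip for 4 days. Parasitemia is counted daily. Controls get DMSO only.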

Plasmodium falciparum [15] = experiment: Effect on protein of chloroquine-resistant Plasmodium falciparum K1 culture after 24 hrs at 500 nM; format: functional; procedure, shortened: as §5
Mus musculus [16] = experiment: Percentage of parasitaemia on day 4 in mice infected with Plasmodium berghei (ip, 40 mg/kg); format: functional; procedure, shortened: as §6
Mus musculus [17] = experiment: Percentage excess MST, when used as the chlorohydrate in mice infected with Plasmodium berghei (i.p., 40 mg/kg); format: functional; conditions: route intraperitoneal
Procedure, shortened: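 Female Swiss CD-1 mice (four weeks, 20–25 g), three per group, were infected ip with about 10^7 P. berghei ANKA parasitized erythrocytes. Dosing was 40 mg/kg in 100% DMSO, given orally at infection, then ip over the following 4 days. Parasitemia was counted daily. Activity was scored as percentage excess mean survival time over DMSO-treated infected controls.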

[18] = biological target: Glutathione reductase (Plasmodium falciparum K1) (UniProt Q94655); experiment: Effect on glutathione reductase activity of chloroquine-resistant Plasmodium falciparum K1 in culture after 24 hrs treatment at 30 nM conc; format: functional
Procedure, shortened: (§7)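 After 24 h exposure of synchronized K1 ring cultures, parasites were saponin-isolated and freeze-thaw extracts prepared. GR activity was assayed at 25 °C with 100 μM NADPH and 100 μM GSSG in 47 mM potassium phosphate, 200 mM KCl, 1 mM EDTA, pH 6.9, following NADPH consumption at 340 nm.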

Plasmodium falciparum [19] = experiment: In vitro efficacy for chloroquine-sensitive Plasmodium falciparum Thai strain; conditions: read-out: ED50 (the source's name)
Plasmodium falciparum [20] = experiment: Effect on nucleic acid of chloroquine-resistant Plasmodium falciparum K1 culture after 24 hrs at 30 nM; format: functional; procedure, shortened: as §5
Plasmodium falciparum [21] = experiment: Effect on glutathione content of chloroquine-resistant Plasmodium falciparum K1 culture after 24 hrs at 150 nM; format: functional
Procedure, shortened: (§8)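 Sorbitol-synchronized K1 rings (5% hematocrit, 3.7% parasitemia) exposed 24 h, then saponin-lysed and freeze-thawed. Extract (40 μL) was deproteinized with 2 volumes of 5% sulfosalicylic acid. Total glutathione was measured by GR-coupled DTNB-GSH recycling against a GSH standard curve. Expressed as nmol/mg protein.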

Plasmodium falciparum [22] = experiment: In vitro efficacy for chloroquine-resistant Plasmodium falciparum FcB1; format: functional; conditions: read-out: ED50 (the source's name); procedure, shortened: as §2
[23] = biological target: Glutathione reductase (Plasmodium falciparum K1) (UniProt Q94655); experiment: Effect on glutathione reductase activity of chloroquine-resistant Plasmodium falciparum K1 in culture after 24 hrs treatment at 150 nM conc; format: functional; procedure, shortened: as §7
Mus musculus [24] = experiment: Percentage of parasitaemia on day 18 in mice infected with Plasmodium berghei (ip, 40 mg/kg); format: functional; procedure, shortened: as §6
Plasmodium falciparum [25] = experiment: Effect on glutathione content of chloroquine-resistant Plasmodium falciparum K1 culture after 24 hrs at 500 nM; format: functional; procedure, shortened: as §8
Plasmodium falciparum [26] = experiment: In vitro efficacy for chloroquine-sensitive Plasmodium falciparum F32; conditions: read-out: ED50 (the source's name)
Plasmodium falciparum [27] = experiment: Effect on protein of chloroquine-resistant Plasmodium falciparum K1 culture after 24 hrs at 30 nM; format: functional; procedure, shortened: as §5
Plasmodium falciparum [28] = experiment: Effect on glutathione content of chloroquine-resistant Plasmodium falciparum K1 culture after 24 hrs at 30 nM; format: functional; procedure, shortened: as §8
Plasmodium falciparum [29] = experiment: In vitro efficacy for chloroquine-sensitive Plasmodium falciparum D6; conditions: read-out: ED50 (the source's name)
Plasmodium falciparum [30] = experiment: Effect on nucleic acid of chloroquine-resistant Plasmodium falciparum K1 culture after 24 hrs at 500 nM; format: functional; procedure, shortened: as §5
Plasmodium falciparum [31] = experiment: Effect on glutathione reductase activity of chloroquine-resistant Plasmodium falciparum K1 culture after 24 hrs at 500 nM; format: functional; procedure, shortened: as §7
Glutathione reductase = Glutathione reductase (Plasmodium falciparum 3D7, UniProt O15770); experiment: In vitro inhibition of Plasmodium falciparum Glutathione Reductase; set-up: species or system FcB1; procedure, shortened: as §1
[32] = biological target: T1, Glutathione reductase, mitochondrial (Homo sapiens); experiment: Competitive inhibition of human Glutathione Reductase
[33] = biological target: Glutathione reductase (Plasmodium falciparum 3D7) (UniProt O15770); experiment: Competitive inhibition of Plasmodium falciparum Glutathione Reductase; conditions: Plasmodium falciparum FcB1
[34] = biological target: T3, Glutathione reductase, mitochondrial (Homo sapiens, UniProt P00390); experiment: In vitro inhibition of human Glutathione Reductase; procedure, shortened: as §1
T3 sequence (P00390 whole entry): T1 sequence (whole entry)

[35] = read-out: ED50 (the source's name)

Sequence of Glutathione reductase (Plasmodium falciparum 3D7) (O15770 whole entry): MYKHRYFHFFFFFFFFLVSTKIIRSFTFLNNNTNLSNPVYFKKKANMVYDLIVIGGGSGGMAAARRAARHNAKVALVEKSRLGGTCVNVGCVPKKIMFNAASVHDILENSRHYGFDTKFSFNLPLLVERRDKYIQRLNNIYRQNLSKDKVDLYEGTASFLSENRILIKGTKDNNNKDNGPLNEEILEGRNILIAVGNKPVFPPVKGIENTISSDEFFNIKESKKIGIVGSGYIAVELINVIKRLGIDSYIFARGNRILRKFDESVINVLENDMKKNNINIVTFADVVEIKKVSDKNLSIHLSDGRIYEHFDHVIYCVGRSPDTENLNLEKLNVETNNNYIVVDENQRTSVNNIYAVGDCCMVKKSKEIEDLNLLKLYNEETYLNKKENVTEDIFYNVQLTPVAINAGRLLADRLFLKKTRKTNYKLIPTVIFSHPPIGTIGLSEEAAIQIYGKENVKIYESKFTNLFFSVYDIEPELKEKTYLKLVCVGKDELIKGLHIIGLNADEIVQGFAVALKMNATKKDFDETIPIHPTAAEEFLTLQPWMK
Sequence of Glutathione reductase (Plasmodium falciparum K1) (Q94655 whole entry): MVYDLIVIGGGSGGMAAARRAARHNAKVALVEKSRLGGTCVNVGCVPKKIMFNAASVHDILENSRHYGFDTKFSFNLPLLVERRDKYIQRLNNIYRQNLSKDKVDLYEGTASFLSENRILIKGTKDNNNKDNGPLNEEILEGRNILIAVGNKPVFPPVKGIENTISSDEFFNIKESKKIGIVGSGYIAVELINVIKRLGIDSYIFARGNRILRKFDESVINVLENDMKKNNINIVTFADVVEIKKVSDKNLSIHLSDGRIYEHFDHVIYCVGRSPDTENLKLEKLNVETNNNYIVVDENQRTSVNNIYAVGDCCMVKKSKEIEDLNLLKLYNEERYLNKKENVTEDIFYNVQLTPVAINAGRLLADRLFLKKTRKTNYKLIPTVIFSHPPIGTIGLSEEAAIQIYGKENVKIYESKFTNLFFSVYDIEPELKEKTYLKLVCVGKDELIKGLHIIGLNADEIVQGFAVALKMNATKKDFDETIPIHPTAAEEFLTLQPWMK
Sequence of Glutathione reductase (O15770 whole entry): as the sequence (O15770 whole entry) above

Compound: COC(=O)CCCCCC1=C(C)C(=O)c2ccccc2C1=O
- NA [1]: inactive
- EC50 (Plasmodium falciparum [2]; [35]): 10800 nM
- half-life [3]: 0.5 h
- half-life [4]: 1 h
- NA [5]: inactive
- half-life [6]: > 3 h

Compound: CCCC(=O)OCOC(=O)CCCCCC1=C(C)C(=O)c2ccccc2C1=O
- NA [1]: inactive
- EC50 (Plasmodium falciparum [2]; [35]): 22400 nM
- half-life [3]: 0.5 h
- half-life [4]: 1 h
- NA [5]: inactive

Compound: CC1=C(CCCCCC(=O)OCc2cc(NC(=O)CN3CCCCC3)cc(Nc3ccnc4cc(Cl)ccc34)c2)C(=O)c2ccccc2C1=O
- GST activity [7]: 3.7 mU mg-1
- EC50 (Plasmodium falciparum [8]): 26.4 nM
- Nucleic acids (Plasmodium falciparum [9]): 79 ng/mg
- GST activity [10]: 9.5 mU mg-1
- GST activity [11]: 4.3 mU mg-1
- Protein (Plasmodium falciparum [12]): 0.6 mg/mL
- EC50 (Plasmodium falciparum [13]): 29.3 nM
- Parasitaemia (Mus musculus [14]): 9%
- Protein (Plasmodium falciparum [15]): 0.4 mg/mL
- Parasitaemia (Mus musculus [16]): <0.1%
- Excess MST (Mus musculus [17]): 178%
- EC50 (Plasmodium falciparum [2]; read-out: ED50): 23.1 nM
- GR activity [18]: 30 mU mg-1
- EC50 (Plasmodium falciparum [19]): 36.5 nM
- half-life [3]: > 80 h
- Nucleic acids (Plasmodium falciparum [20]): 89 ng/mg
- Glutathione (Plasmodium falciparum [21]): <1 nM/mg
- EC50 (Plasmodium falciparum [22]): 23.1 nM
- half-life [4]: > 80 h
- GR activity [23]: 8 mU mg-1
- Parasitaemia (Mus musculus [24]): 48%
- Glutathione (Plasmodium falciparum [25]): <1 nM/mg
- EC50 (Plasmodium falciparum [26]): 25.8 nM
- Protein (Plasmodium falciparum [27]): 1.1 mg/mL
- half-life [6]: > 80 h
- Glutathione (Plasmodium falciparum [28]): 14.8 nM/mg
- EC50 (Plasmodium falciparum [29]): 27.7 nM
- Nucleic acids (Plasmodium falciparum [30]): 81 ng/mg
- GR activity (Plasmodium falciparum [31]): 6 mU mg-1

Compound: CC1=C(CCCCCC(=O)O)C(=O)c2c(O)cccc2C1=O
- IC50 (Glutathione reductase): 1300 nM
- EC50 (Plasmodium falciparum [2]; [35]): 8200 nM
- Ki.c [32]: 750 nM
- Ki.c [33]: 2300 nM
- IC50 [34]: 750 nM
